Assays:
[1] = biological target: adenosine A2A (hADORA2A) receptor (Homo sapiens, UniProt P29274); experiment: cAMP ELISA in NECA/ADA-stimulated hADORA2A-HEK293 cells; format: cell-based
[2] = Photostability of solution, HPLC purity after 1 h of light exposure; format: physicochemical; conditions: 1 h light exposure
In short: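 Test compound dissolved in acetonitrile–potassium dihydrogen phosphate solution. A reference solution was kept in the dark, and a second sample was exposed to light for 1 h. Purity of each was determined by HPLC with DAD detection.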

Sequence of adenosine A2A (hADORA2A) receptor (P29274 whole entry): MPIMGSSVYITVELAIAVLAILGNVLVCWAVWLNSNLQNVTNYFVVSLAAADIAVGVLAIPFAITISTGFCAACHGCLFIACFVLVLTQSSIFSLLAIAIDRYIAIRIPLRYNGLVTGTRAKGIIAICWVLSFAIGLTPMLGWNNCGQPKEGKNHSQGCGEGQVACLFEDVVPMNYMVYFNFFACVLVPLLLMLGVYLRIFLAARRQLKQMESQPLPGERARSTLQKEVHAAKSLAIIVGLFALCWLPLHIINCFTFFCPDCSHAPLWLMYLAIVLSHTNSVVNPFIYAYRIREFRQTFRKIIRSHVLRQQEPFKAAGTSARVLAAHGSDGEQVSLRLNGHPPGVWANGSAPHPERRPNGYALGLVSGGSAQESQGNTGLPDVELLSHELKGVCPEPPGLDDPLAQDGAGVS

| IC50 [1] | isomerization after 1 h of light exposure [2] | SMILES |
| --- | --- | --- |
| > 421 µM |  | Nc1ncnc2[nH]c(/C=C/c3ccccc3)nc12 [II-1-1, (E) -8-styryl-9H-purine-6-amine] |
|  | about 1/3 | CCn1c(=O)c2c(nc(/C=C/c3ccc(OC)c(OC)c3)n2C)n(CC)c1=O [Istradefylline, istradefylline] |
